In ChEMBL document CHEMBL1125296, “Structure-activity relationships associated with 3,4,5-triphenyl-1H-pyrazole-1-nonanoic acid, a nonprostanoid prostacyclin mimetic” (J Med Chem, 1992):

How the values were obtained:
[1] = target: Prostacyclin receptor (Homo sapiens, UniProt P43119); assay: IC50 value was evaluated by measuring the displacement of [3H]iloprost from Prostaglandin I2 receptor
Outline: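 Platelet plasma membranes (200 μg) incubated with 5 nM [3H]iloprost in 10 mM MgCl2, 1 mM EGTA, 50 mM Tris/HCl pH 7.4 at 0-4 °C for 90-120 min; diluted with ice-cold Tris buffer, rapidly filtered on GF/C, washed four times, bound radioactivity counted by scintillation; IC50 for displacement.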

[2] = organism: Homo sapiens; assay: Inhibition of ADP-induced human platelet aggregation; assay type: functional, organism-based
Outline: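 Human blood drawn into 1/10 volume 3.8% sodium citrate, spun 10 min at 140g for platelet-rich plasma; compound in DMSO added to PRP 3 min before ADP (5.86 μM); aggregation followed by Born aggregometry (Mustard modification) against vehicle controls; IC50 from dose-response curves.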

Chain of Prostacyclin receptor (P43119 whole entry): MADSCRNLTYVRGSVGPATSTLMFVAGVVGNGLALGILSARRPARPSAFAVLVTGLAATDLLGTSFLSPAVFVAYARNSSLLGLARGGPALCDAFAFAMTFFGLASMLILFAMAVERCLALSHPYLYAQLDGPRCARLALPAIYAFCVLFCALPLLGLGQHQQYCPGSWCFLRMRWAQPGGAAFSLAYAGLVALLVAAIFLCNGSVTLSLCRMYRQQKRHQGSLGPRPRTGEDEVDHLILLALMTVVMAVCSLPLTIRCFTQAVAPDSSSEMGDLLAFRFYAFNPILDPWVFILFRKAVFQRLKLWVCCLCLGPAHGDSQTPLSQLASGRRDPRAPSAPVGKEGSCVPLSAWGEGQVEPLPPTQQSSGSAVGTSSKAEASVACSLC

| IC50 [1] | IC50 [2] | Compound |
| --- | --- | --- |
| 0.35 µM | 4.5 µM | O=C(O)CCCCCCCCn1cc(-c2ccccc2)c(-c2ccccc2)n1 |
| 0.16 µM | 0.4 µM | O=C(O)CCCCCCCCn1nc(-c2ccccc2)c(-c2ccccc2)c1-c1ccccc1 |
| – | 33 µM | NC(=O)CCCCCCCCn1nc(-c2ccccc2)c(-c2ccccc2)c1-c1ccccc1 |
| – | 5.9 µM | CS(=O)(=O)NC(=O)CCCCCCCCn1nc(-c2ccccc2)c(-c2ccccc2)c1-c1ccccc1 |
| – | 1.04 µM | c1ccc(-c2nn(CCCCCCCCc3nnn[nH]3)c(-c3ccccc3)c2-c2ccccc2)cc1 |
| – | > 92 µM | O=C(O)CCCCCCn1ncc(-c2ccccc2)c1-c1ccccc1 |
| 0.7 µM | 5.8 µM | O=C(O)CCCCCCCCn1ncc(-c2ccccc2)c1-c1ccccc1 |
| – | 0.44 µM | O=C(O)COCCCCCCn1nc(-c2ccccc2)c(-c2ccccc2)c1-c1ccccc1 |
| – | > 62 µM | CC(C)(C)OC(=O)COCCCCCCn1nc(-c2ccccc2)c(-c2ccccc2)c1-c1ccccc1 |
| – | 22 µM | O=C(O)CS(=O)(=O)CCCCCCn1nc(-c2ccccc2)c(-c2ccccc2)c1-c1ccccc1 |
| > 10 µM | > 105 µM | O=C(O)CCCCCCCCn1cc(-c2ccccc2)cn1 |
| – | > 68 µM | CNC(=O)CCCCCCCCn1nc(-c2ccccc2)c(-c2ccccc2)c1-c1ccccc1 |
| – | 5.5 µM | O=C(O)CCCCCCCCCn1nc(-c2ccccc2)c(-c2ccccc2)c1-c1ccccc1 |
| > 10 µM | > 66 µM | O=C(O)CCCCCCCCn1nc(-c2ccccc2)cc1-c1ccccc1 |
| – | > 82 µM | O=C(O)CCCCCCCCCn1ncc(-c2ccccc2)c1-c1ccccc1 |
| – | 18.6 µM | O=C(O)CCCCCCCCCCn1nc(-c2ccccc2)c(-c2ccccc2)c1-c1ccccc1 |
| – | 3.4 µM | O=C(O)CCCCCCCn1nc(-c2ccccc2)c(-c2ccccc2)c1-c1ccccc1 |
| – | 0.87 µM | O=C(O)CSCCCCCCn1nc(-c2ccccc2)c(-c2ccccc2)c1-c1ccccc1 |
| – | > 81 µM | O=C(O)CCCCCCCCCn1cc(-c2ccccc2)c(-c2ccccc2)n1 |
| – | 6.5 µM | O=C(O)C[S+]([O-])CCCCCCn1nc(-c2ccccc2)c(-c2ccccc2)c1-c1ccccc1 (stereo not given) |
| – | > 79 µM | CCc1c(-c2ccccc2)nn(CCCCCCCCC(=O)O)c1-c1ccccc1 |
| – | > 92 µM | O=C(O)CCCCCCn1cc(-c2ccccc2)c(-c2ccccc2)n1 |
| – | 22.4 µM | O=C(O)CCCCCCn1nc(-c2ccccc2)c(-c2ccccc2)c1-c1ccccc1 |
| – | > 78 µM | O=C(O)CCCCCn1nc(-c2ccccc2)c(-c2ccccc2)c1-c1ccccc1 |
| – | > 68 µM | O=C(O)CCCCCCCCn1nc(-c2ccccc2)c(Cc2ccccc2)c1-c1ccccc1 |
| – | 4.3 µM | COC(=O)CCCCCCCCn1nc(-c2ccccc2)c(-c2ccccc2)c1-c1ccccc1 |
| – | > 85 µM | O=C(O)CCCCCCCn1cc(-c2ccccc2)c(-c2ccccc2)n1 |
| 0.16 µM | 1.5 µM | O=C(O)CCCCCCCn1ncc(-c2ccccc2)c1-c1ccccc1 |
| – | > 72 µM | N#CCCCCCCCCn1nc(-c2ccccc2)c(-c2ccccc2)c1-c1ccccc1 |
